# Measured values published in ChEMBL document CHEMBL3526056, “Characterization of in vitro glucuronidation clearance of a range of drugs in human kidney microsomes: comparison with liver and intestinal glucuronidation and impact of albumin” (Drug Metab Dispos, 2012).
# Assays:
# [1] = target: T1, UDP-glucuronosyltransferase 1A3 (Homo sapiens, UniProt P35503); assay: Drug metabolism in human kidney microsomes assessed as UGT1A3-mediated unbound intrinsic glucuronidation clearance at 1 uM after 30 to 60 mins by LC-MS/MS analysis in presence of 1% bovine serum albumin; type: ADME
# T1 sequence (P35503 whole entry): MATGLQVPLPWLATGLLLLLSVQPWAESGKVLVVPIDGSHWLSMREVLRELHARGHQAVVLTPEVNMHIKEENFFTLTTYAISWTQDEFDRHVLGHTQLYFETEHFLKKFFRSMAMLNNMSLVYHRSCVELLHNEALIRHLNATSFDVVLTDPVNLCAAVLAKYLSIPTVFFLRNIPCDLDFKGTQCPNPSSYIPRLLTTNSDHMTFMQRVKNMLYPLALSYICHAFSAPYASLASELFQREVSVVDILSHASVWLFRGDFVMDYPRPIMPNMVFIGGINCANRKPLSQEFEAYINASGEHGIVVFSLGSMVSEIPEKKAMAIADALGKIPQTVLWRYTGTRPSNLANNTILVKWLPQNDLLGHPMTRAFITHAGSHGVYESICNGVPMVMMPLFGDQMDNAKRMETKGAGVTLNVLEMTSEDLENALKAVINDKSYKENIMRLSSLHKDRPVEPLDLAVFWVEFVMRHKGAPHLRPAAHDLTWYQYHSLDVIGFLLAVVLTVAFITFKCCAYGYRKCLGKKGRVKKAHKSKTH
# [2] = target: T1, UDP-glucuronosyltransferase 1A3; assay: Ratio of UGT1A3-mediated unbound intrinsic glucuronidation clearance in human kidney microsomes to UGT1A3-mediated unbound intrinsic glucuronidation clearance in human liver microsomes at 1 uM in presence of 1% bovine serum albumin; type: ADME
# Summary of the method: (§1)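 Ratios of mean unbound CLint,UGT, each scaled per g tissue, between pooled liver, kidney and intestinal microsomes. Values come from 1 μM substrate-depletion assays in pH 7.1 phosphate at 37°C, run with or without BSA (1% for acids, 2% for bases/neutral drugs). Corrected for nonspecific binding. Kidney and liver n = 3; intestine n = 1; each in duplicate.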
# [3] = target: T1, UDP-glucuronosyltransferase 1A3; assay: Ratio of UGT1A3-mediated unbound intrinsic glucuronidation clearance in human intestinal microsomes to UGT1A3-mediated unbound intrinsic glucuronidation clearance in human liver microsomes at 1 uM in presence of 1% bovine serum albumin; type: ADME; summary of the method: as §1
# [4] = target: T1, UDP-glucuronosyltransferase 1A3; assay: Ratio of UGT1A3-mediated unbound intrinsic glucuronidation clearance in human kidney microsomes to UGT1A3-mediated unbound intrinsic glucuronidation clearance in human intestinal microsomes at 1 uM in presence of 1% bovine serum albumin; type: ADME; summary of the method: as §1
# [5] = Clearance in iv dosed human; type: ADME, organism-based; conditions: in vivo
# [6] = Fraction unbound in human plasma
# Liver microsome [7] = assay: Fraction metabolized glucuronidation in human liver microsomes in presence of UDP-glucuronosyltransferase; type: ADME
# Liver microsome [8] = assay: Fraction metabolized glucuronidation in human liver microsomes in presence of UDP-glucuronosyltransferase and bovine serum albumin; type: ADME
# [9] = Glucuronidation clearance in human liver microsomes; type: ADME
# [10] = Glucuronidation clearance in human liver microsomes in presence of bovine serum albumin; type: ADME
# [11] = Fraction unbound in human liver microsomes at 1 uM after 30 to 60 mins by LC-MS/MS analysis; type: ADME
# [12] = Fraction unbound in human kidney microsomes at 1 uM after 30 to 60 mins by LC-MS/MS analysis; type: ADME
# [13] = Fraction unbound in human intestinal microsomes at 1 uM after 30 to 60 mins by LC-MS/MS analysis; type: ADME, Intestine, Microsome
# Liver microsome [14] = assay: Fraction unbound in human liver microsomes at 1 uM after 30 to 60 mins by LC-MS/MS analysis in presence of 1% bovine serum albumin; type: ADME; conditions: microsomes, 1 µM
# Liver microsome [15] = assay: Unbound intrinsic glucuronidation clearance in human liver microsomes at 1 uM after 30 to 60 mins by LC-MS/MS analysis in presence of UDP-glucuronosyltransferase; type: ADME
# Summary of the method: (§2)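 Alamethicin-activated pooled microsomes (HLM 150 donors; HKM 8; HIM 18). Drug at 1 μM final, preincubated 5 min at 37°C in 0.1 M phosphate pH 7.1 with 3.45 mM MgCl2, 1.15 mM EDTA, 115 μM saccharic acid lactone. Started with […] cofactor (5 mM final), 30–60 min. Cofactor-free controls. Parent depletion by LC-MS/MS, single-exponential k. Corrected by HLM-dialysis fu,inc. Duplicates; n=3 (HIM n=1).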
# Liver microsome [16] = assay: Unbound intrinsic glucuronidation clearance in human liver microsomes at 1 uM after 30 to 60 mins by LC-MS/MS analysis in presence of UDP-glucuronosyltransferase and 1% bovine serum albumin; type: ADME
# [17] = Unbound intrinsic glucuronidation clearance in human kidney microsomes at 1 uM after 30 to 60 mins by LC-MS/MS analysis in presence of UDP-glucuronosyltransferase; type: ADME, microsome; summary of the method: as §2
# [18] = target: T1, UDP-glucuronosyltransferase 1A3; assay: Drug metabolism in human intestinal microsomes assessed as UGT1A3-mediated unbound intrinsic glucuronidation clearance at 1 uM after 30 to 60 mins by LC-MS/MS analysis in presence of 1% bovine serum albumin; type: ADME, Intestine
# [19] = target: T1, UDP-glucuronosyltransferase 1A3; assay: Drug metabolism in human kidney microsomes assessed as UGT1A3-mediated unbound intrinsic glucuronidation clearance at 1 uM after 30 to 60 mins by LC-MS/MS analysis; type: ADME
# Summary of the method: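 Pooled human kidney microsomes (8 donors), alamethicin-activated. […] Started with cofactor (5 mM in incubation) and run 30–60 min. Parent depletion measured by LC-MS/MS; single-exponential k; corrected by equilibrium-dialysis fu,inc. Duplicates, three occasions.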
# [20] = target: T1, UDP-glucuronosyltransferase 1A3; assay: Drug metabolism in human intestinal microsomes assessed as UGT1A3-mediated unbound intrinsic glucuronidation clearance at 1 uM after 30 to 60 mins by LC-MS/MS analysis; type: ADME, Intestine
# [21] = Unbound intrinsic glucuronidation clearance in human kidney microsomes at 1 uM after 30 to 60 mins by LC-MS/MS analysis in presence of UDP-glucuronosyltransferase and 1% bovine serum albumin; type: ADME, microsome
# [22] = Unbound intrinsic glucuronidation clearance in human intestinal microsomes at 1 uM after 30 to 60 mins by LC-MS/MS analysis in presence of UDP-glucuronosyltransferase; type: ADME, Intestine, Microsome; summary of the method: as §2
# [23] = Unbound intrinsic glucuronidation clearance in human intestinal microsomes at 1 uM after 30 to 60 mins by LC-MS/MS analysis in presence of UDP-glucuronosyltransferase and 1% bovine serum albumin; type: ADME, Intestine, Microsome
# Liver microsome [24] = assay: Ratio of unbound intrinsic glucuronidation clearance in human liver microsomes in presence of 1% bovine serum albumin to unbound intrinsic glucuronidation clearance in human liver microsomes in absence of bovine serum albumin; type: ADME
# Summary of the method: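 Ratio of mean unbound CLint,UGT in pooled human liver microsomes with 1% BSA to that without BSA. Both come from 1 μM depletion assays at 37°C in pH 7.1 phosphate buffer, with parent drug measured by LC-MS/MS. BSA runs were quenched in double-volume ice-cold acetonitrile. Each condition was corrected by its own equilibrium-dialysis fu,inc. n = 3, duplicates.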
# [25] = Ratio of unbound intrinsic glucuronidation clearance in human kidney microsomes in presence of 1% bovine serum albumin to unbound intrinsic glucuronidation clearance in human kidney microsomes in absence of bovine serum albumin; type: ADME, microsome
# Summary of the method: (§3)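 Unbound intrinsic glucuronidation clearance measured by parent-drug depletion in intestinal or kidney microsomes, once with 1% BSA and once without, under otherwise matched conditions (1 μM drug, pH 7.1 phosphate, 5 mM cofactor, 37°C). Each value was corrected for fu,inc. The ratio is the mean clearance with BSA over the mean without.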
# [26] = Ratio of unbound intrinsic glucuronidation clearance in human intestinal microsomes in presence of 1% bovine serum albumin to unbound intrinsic glucuronidation clearance in human intestinal microsomes in absence of bovine serum albumin; type: ADME, Intestine, Microsome; summary of the method: as §3
# [27] = target: T1, UDP-glucuronosyltransferase 1A3; assay: Drug metabolism in human liver microsomes assessed as UGT1A3-mediated unbound intrinsic glucuronidation clearance at 1 uM after 30 to 60 mins by LC-MS/MS analysis; type: ADME
# [28] = target: T1, UDP-glucuronosyltransferase 1A3; assay: Ratio of UGT1A3-mediated unbound intrinsic glucuronidation clearance in human kidney microsomes to UGT1A3-mediated unbound intrinsic glucuronidation clearance in human liver microsomes at 1 uM; type: ADME; summary of the method: as §1
# [29] = target: T1, UDP-glucuronosyltransferase 1A3; assay: Ratio of UGT1A3-mediated unbound intrinsic glucuronidation clearance in human intestinal microsomes to UGT1A3-mediated unbound intrinsic glucuronidation clearance in human liver microsomes at 1 uM; type: ADME; summary of the method: as §1
# [30] = target: T1, UDP-glucuronosyltransferase 1A3; assay: Ratio of UGT1A3-mediated unbound intrinsic glucuronidation clearance in human kidney microsomes to UGT1A3-mediated unbound intrinsic glucuronidation clearance in human intestinal microsomes at 1 uM; type: ADME; summary of the method: as §1
# [31] = target: T1, UDP-glucuronosyltransferase 1A3; assay: Drug metabolism in human liver microsomes assessed as UGT1A3-mediated unbound intrinsic glucuronidation clearance at 1 uM after 30 to 60 mins by LC-MS/MS analysis in presence of 1% bovine serum albumin; type: ADME
smiles,measurement,setting,value
CCCc1nc2c(C)cc(-c3nc4ccccc4n3C)cc2n1Cc1ccc(-c2ccccc2C(=O)O)cc1,CL free,[1],0.439 mL/min/g
same,Ratio,[2],0.028
same,Ratio,[3],0.119
same,Ratio,[4],0.233
same,clearance,[5],12.3 mL/min/kg
same,fraction unbound,[6],0.005
same,Drug metabolism,Liver microsome [7],1
same,Drug metabolism,Liver microsome [8],1
same,CLhep predicted,[9],9.93 mL/min/kg
same,CLhep predicted,[10],9.93 mL/min/kg
same,fraction unbound at 1 µM,[11],0.65
same,fraction unbound at 1 µM,[12],0.48
same,fraction unbound at 1 µM,[13],0.48
same,Fu,Liver microsome [14],0.07
same,CL free,Liver microsome [15],76.9 µL/min/mg
same,CL free,Liver microsome [16],395 µL/min/mg
same,CL free,[17],9.72 µL/min/mg
same,CL free,[18],1.88 mL/min/g
same,CL free,[19],0.124 mL/min/g
same,CL free,[20],0.438 mL/min/g
same,CL free,[21],34.3 µL/min/mg
same,CL free,[22],21.3 µL/min/mg
same,CL free,[23],91.4 µL/min/mg
same,Ratio,Liver microsome [24],1.6
same,Ratio,[25],1.6
same,Ratio,[26],1.6
same,CL free,[27],3.08 mL/min/g
same,Ratio,[28],0.04
same,Ratio,[29],0.142
same,Ratio,[30],0.284
same,CL free,[31],15.8 mL/min/g
